In one series the test system is HeLa. In words: Antiproliferative activity against human Hela cells after 48 hrs by MTT assay. The class given is functional, cell-based. The method in brief:
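Cells seeded at 5.0×10^3 per well, pre-incubated 12 h at 37 °C, 5% CO2, then exposed to compounds for 48 h; DMSO-only control. MTT (2.5 mg/mL) added for 4 h, formazan dissolved in DMSO, absorbance at 570 nm. Each dose tested in triplicate; IC50 from percentage survival relative to negative control.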
On the technique in general: Formazan colour is commonly taken as a measure of viable cells.

The subject of series [1] is SiHa. The series can be described thus: Induction of apoptosis in human SiHa cells assessed as early apoptotic cells at 0.6 uM after 24 hrs by annexin V/FITC-propidium iodide staining-based flow cytometric method ( Rvb = 0.3%). The class given is functional.
Series [2] deals with SiHa. The series can be described thus: Induction of apoptosis in human SiHa cells assessed as early apoptotic cells at 2.4 uM after 24 hrs by annexin V/FITC-propidium iodide staining-based flow cytometric method ( Rvb = 0.3%). The class given is functional. For orientation: In flow cytometry, cells or beads pass a laser one at a time.
Series [3] concerns SiHa. The series can be described thus: Induction of cell cycle arrest in human SiHa cells assessed as accumulation of cells at S phase at 0.60 uM after 24 hrs by propidium iodide staining based flow cytometry (reference value: 17.74%). It is filed as functional. To be noted: dose 0.6 µM.
The next series has as its system Raji. The series can be described thus: Induction of apoptosis in human Raji cells at 0.6 to 2.4 uM after 24 hrs by propidium iodide staining based flow cytometry. The class given is functional, cell-based. To be noted: dose microM 0.6-2.4, time 24.0 hrs.
Series [4] concerns SiHa. In words: Induction of apoptosis in human SiHa cells assessed as late apoptotic cells at 0.6 uM after 24 hrs by annexin V/FITC-propidium iodide staining-based flow cytometric method ( Rvb = 0.4%). The class given is functional.
Series [5] concerns SiHa. In words: Induction of cell cycle arrest in human SiHa cells assessed as accumulation of cells at G0/G1 phase at 0.15 uM after 24 hrs by propidium iodide staining based flow cytometry (reference value: 42.28%). The class given is functional.
Series [6] can be described thus: Toxicity in BALB/c nude mouse xenografted with human SiHa cells assessed as effect on liver weight at 15 mg/kg, ip administered once per 2 days for 18 days. It is filed as organism-based. The settings on record: in vivo, 432 h, time 18 day. The procedure, abridged:
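SiHa tumour fragments passaged from donor mice implanted in the underarm of female BALB/c nude mice (six per group). Compound given at 15 mg/kg ip once every two days for 18 days, with saline and cisplatin 0.2 mg/kg control groups. Body weight recorded every two days; at day 18 mice were sacrificed and organs weighed.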

Series [7] concerns SiHa. In words: Effect on stability of c-myc RNA in human SiHa cells at 2.5 uM in presence of actinomycin D by RT-PCR method. The class given is functional, cell-based. The method in brief:
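SiHa cells seeded at 2×10^5 per well, grown 24 h, then treated with 5 µg/mL actinomycin D plus 2.5 µM compound. Total RNA extracted at the indicated time points for RT-PCR.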

The nature of series [8]: Stabilization of c-myc promoter i-motif DNA Py33 (unknown origin) assessed as decrease in negative peak intensity at pH 5.5 measured at 260 nanometer by CD spectroscopy. The procedure, abridged:
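Py33 at 1 µM in 1× BPES pH 5.5 (pH 6.8 random-coil reference), with or without ligand. Annealed at 95 °C for 5 min, cooled, kept at 4 °C overnight. CD spectra in a 4 mm cuvette over 230–350 nm, three scans averaged, buffer-corrected; peaks followed at 288 and 260 nm.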

Series [9] has as its system SiHa. The series can be described thus: Induction of cell cycle arrest in human SiHa cells assessed as accumulation of cells at G2/M phase at 0.30 uM after 24 hrs by propidium iodide staining based flow cytometry (reference value: 29.71%). The class given is functional. The settings on record: dose 0.3 µM.
The test system of series [10] is SiHa. The series can be described thus: Induction of apoptosis in human SiHa cells assessed as decrease in caspase-9 level incubated for 24 hrs by Western blot analysis. The class given is functional, cell-based. The settings on record: dose microM 0.6-2.4, time 24.0 hrs. A general note: Immunoblotting shows a protein as a band on a membrane.
In series [11] the test system is SiHa. In words: Induction of cell cycle arrest in human SiHa cells assessed as accumulation of cells at G2/M phase at 0.60 uM after 24 hrs by propidium iodide staining based flow cytometry (reference value: 29.71%). The class given is functional. The settings on record: dose 0.6 µM.
Series [12] concerns SiHa. In words: Induction of apoptosis in human SiHa cells assessed as increase in cleaved caspase-7 level incubated for 24 hrs by Western blot analysis. The settings on record: dose microM 0.6-2.4, time 24.0 hrs. It is filed as functional, cell-based.

The text below walks through data of ChEMBL document CHEMBL4725346, “Syntheses and Evaluation of New Bisacridine Derivatives for Dual Binding of G-Quadruplex and i-Motif in Regulating Oncogene c-myc Expression” (J Med Chem, 2020).

Active and inactive are the calls of the source. The rule behind the calls is not given here.

Broadly, the IC50 is the concentration that gives 50% inhibition. A low value points to inhibition by little substance. Compound `Cc1ccc2nc3ccc(C)cc3c(NCCCNCCNCCCNc3c4cc(C)ccc4nc4ccc(C)cc34)c2c1` gave an IC50 with HeLa of 450 nM. Also, the Activity is 18.1% with SiHa [1]; 55.4% in the series on SiHa [2]; 13.58% in the series on SiHa [3]; 3.8% with SiHa [4]; 37.96% in the series with SiHa [5]; “Non-Toxic” in series [6]. For the same compound, the Activity in the series on SiHa [9] is 42.47%; in the series on SiHa [10], “Dose-dependent effect”; in the series on SiHa [11], 56.91%; in the series with SiHa [12] it was “Dose-dependent effect”. Besides, the outcome (in the series on Raji; in series [8]) was Active. In addition, the result in the series with SiHa [7] was inactive.
